# Measured values: ChEMBL document CHEMBL3286120, “Design and synthesis of novel soluble 2,5-diketopiperazine derivatives as potential anticancer agents” (Eur J Med Chem, 2014)
# What was measured:
# [1] = tested on: NCI-H1975; experiment: Cytotoxicity against human NCI-H1975 cells assessed as reduction in cell viability after 72 hrs by CCK8 assay; format: functional, cell-based
# How it was run: (§1)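 Cells kept in RPMI or DMEM with 10% FBS and 1% penicillin/streptomycin at 37 °C in 5% CO2. Seeded at 400-800 cells/well in 384-well plates and exposed to varying compound concentrations, with solution-only control, for 72 h. CCK8 reagent added, then absorbance read at 450 nm. Plinabulin and TSA were positive controls. Mean SD of three experiments.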
# [2] = Cytotoxicity against human BGC823 cells assessed as reduction in cell viability after 72 hrs by CCK8 assay; format: functional, cell-based, BGC-823; how it was run: as §1
# [3] = tested on: HeLa; experiment: Cytotoxicity against human HeLa cells assessed as reduction in cell viability after 72 hrs by CCK8 assay; format: functional, cell-based; how it was run: as §1
# [4] = Cytotoxicity against human HuH7 cells assessed as reduction in cell viability after 72 hrs by CCK8 assay; format: functional, cell-based, Huh-7; how it was run: as §1
# [5] = tested on: MCF7; experiment: Cytotoxicity against human MCF7 cells assessed as reduction in cell viability after 72 hrs by CCK8 assay; format: functional, cell-based; how it was run: as §1
# [6] = tested on: A549; experiment: Cytotoxicity against human A549 cells assessed as reduction in cell viability after 72 hrs by CCK8 assay; format: functional, cell-based; how it was run: as §1
# [7] = tested on: HL-60; experiment: Cytotoxicity against human HL60 cells assessed as reduction in cell viability after 72 hrs by CCK8 assay; format: functional, cell-based; how it was run: as §1
# [8] = tested on: K562; experiment: Cytotoxicity against human K562 cells assessed as reduction in cell viability after 72 hrs by CCK8 assay; format: functional, cell-based; how it was run: as §1
# [9] = tested on: U-937; experiment: Cytotoxicity against human U937 cells assessed as reduction in cell viability after 72 hrs by CCK8 assay; format: functional, cell-based; how it was run: as §1
# [10] = tested on: MOLT-4; experiment: Cytotoxicity against human MOLT4 cells assessed as reduction in cell viability after 72 hrs by CCK8 assay; format: functional, cell-based; settings: Homo sapiens, MOLT-4, 72 h; read-out: IC50; how it was run: as §1
# [11] = Homo sapiens, NCI-H1975, 72 h, read-out: IC50
# [12] = Homo sapiens, BGC-823, 72 h, read-out: IC50
# [13] = Homo sapiens, HeLa, 72 h, read-out: IC50
# [14] = Homo sapiens, Huh-7, 72 h, read-out: IC50
# [15] = Homo sapiens, MCF7, 72 h, read-out: IC50
# [16] = Homo sapiens, A549, 72 h, read-out: IC50
# [17] = Homo sapiens, HL-60, 72 h, read-out: IC50
# [18] = Homo sapiens, K562, 72 h, read-out: IC50
# [19] = Homo sapiens, U-937, 72 h, read-out: IC50
Structure (SMILES),IC50 ([1]; nci-h1975),IC50 ([2]; bgc-823),IC50 ([3]; hela),IC50 ([4]; huh-7),IC50 ([5]; mcf7),IC50 ([6]; a549),IC50 ([7]; hl-60),IC50 ([8]; k562),IC50 ([9]; u-937),"IC50 [1, 11]","IC50 [2, 12]","IC50 [3, 13]","IC50 [4, 14]","IC50 [5, 15]","IC50 [6, 16]","IC50 [7, 17]","IC50 [8, 18]",IC50 [10],"IC50 [9, 19]"
COc1ccccc1/C=c1/[nH]c(=O)/c(=C\c2ccccc2OC)[nH]c1=O,Not Active,Not Active,Not Active,Not Active,Not Active,Not Active,Not Active,Not Active,Not Active,–,–,–,–,–,–,–,–,–,–
C=CCn1c(=O)/c(=C\c2cccc(Cl)c2)[nH]c(=O)/c1=C\c1ccccc1OC,–,–,–,–,–,–,–,–,–,5.1 µM,4.6 µM,5.5 µM,8.9 µM,5.2 µM,5.2 µM,4.5 µM,2.7 µM,4.9 µM,1.2 µM
C=CCn1c(=O)/c(=C\c2cccc(F)c2)[nH]c(=O)/c1=C\c1ccccc1OC,–,–,–,–,–,–,–,–,–,25.6 µM,5.6 µM,9.1 µM,27.2 µM,13.7 µM,19.7 µM,8.89 µM,4.1 µM,6.5 µM,2.5 µM
C=CCn1c(=O)/c(=C\c2cccc(C)c2)[nH]c(=O)/c1=C\c1ccccc1OC,–,–,–,–,–,–,–,–,–,32.8 µM,20.4 µM,19.3 µM,21.4 µM,20.7 µM,22.7 µM,16.7 µM,8.8 µM,16 µM,5.1 µM
C=CCn1c(=O)/c(=C\c2ccccc2Cl)[nH]c(=O)/c1=C\c1ccccc1OC,–,–,–,–,–,–,–,–,–,9.2 µM,4.6 µM,5.1 µM,6.4 µM,4.7 µM,5.3 µM,4.2 µM,2.5 µM,4.4 µM,0.7 µM
C=CCn1c(=O)/c(=C\c2ccccc2F)[nH]c(=O)/c1=C\c1ccccc1OC,–,–,–,–,–,Not Active,–,–,–,25.1 µM,18.9 µM,45 µM,31.3 µM,23 µM,–,18.5 µM,5.6 µM,20 µM,5.5 µM
C=CCn1c(=O)/c(=C\c2ccccc2C(F)(F)F)[nH]c(=O)/c1=C\c1ccccc1OC,–,–,–,–,–,–,–,–,–,14.5 µM,5.1 µM,4.6 µM,9.5 µM,6.5 µM,7 µM,4.6 µM,2.7 µM,4.4 µM,1.5 µM
COc1ccccc1/C=c1/[nH]c(=O)/c(=C\c2ccccc2OC)n(C)c1=O,–,Not Active,Not Active,Not Active,–,–,–,–,–,16.9 µM,–,–,–,9 µM,7 µM,16.2 µM,2.2 µM,–,1.5 µM
COc1ccccc1/C=c1\c(=O)[nH]/c(=C/c2ccccc2Cl)c(=O)n1C,–,–,–,–,–,–,–,–,–,0.2 µM,0.3 µM,0.3 µM,0.3 µM,0.2 µM,0.3 µM,0.2 µM,0.11 µM,–,0.1 µM
COc1ccccc1/C=c1\c(=O)[nH]/c(=C/c2cccc(Cl)c2Cl)c(=O)n1C,–,–,–,–,–,–,–,–,–,0.3 µM,0.3 µM,0.2 µM,0.3 µM,0.2 µM,0.2 µM,0.2 µM,0.11 µM,–,0.1 µM
COc1ccccc1/C=c1/[nH]c(=O)/c(=C\c2cccc(Cl)c2Cl)[nH]c1=O,Not Active,Not Active,Not Active,Not Active,Not Active,Not Active,Not Active,Not Active,Not Active,–,–,–,–,–,–,–,–,–,–
CC(C)(C)c1[nH]cnc1/C=c1\[nH]c(=O)/c(=C/c2ccccc2)[nH]c1=O [PLINABULIN],–,–,–,–,–,–,–,–,–,0.011 µM,0.009 µM,0.01 µM,0.031 µM,0.01 µM,0.01 µM,0.01 µM,0.008 µM,–,0.006 µM
